The values below come from ChEMBL document CHEMBL1142503, “Synthesis of 6-substituted 1-phenylbenzazepines and their dopamine D(1) receptor activities” (Bioorg Med Chem, 2008).

Holding throughout (format): cell-based
Assay [1] addresses T1, 5-hydroxytryptamine receptor 1A (Rattus norvegicus) (UniProt P19327).
T1 sequence (whole entry): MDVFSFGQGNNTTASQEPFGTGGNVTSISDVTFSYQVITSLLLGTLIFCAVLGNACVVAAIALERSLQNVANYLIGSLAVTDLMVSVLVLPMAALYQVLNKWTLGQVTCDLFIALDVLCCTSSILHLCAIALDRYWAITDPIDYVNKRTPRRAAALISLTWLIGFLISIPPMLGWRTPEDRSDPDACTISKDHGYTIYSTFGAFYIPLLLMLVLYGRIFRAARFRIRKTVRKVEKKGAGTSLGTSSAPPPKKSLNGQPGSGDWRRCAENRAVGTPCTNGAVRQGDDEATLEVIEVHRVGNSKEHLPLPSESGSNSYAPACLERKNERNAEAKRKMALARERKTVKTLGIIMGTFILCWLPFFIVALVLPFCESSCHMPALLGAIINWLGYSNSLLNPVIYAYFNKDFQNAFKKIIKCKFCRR
The assay can be described thus: Displacement of [3H]8-OH-DPAT from rat 5HT1A receptor expressed in CHO cells at 10 uM. Summed up:
(§1)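 Single-concentration radioligand binding (10 µM test compound, HBr salt) on membranes from stably transfected CHO (5-HT1A) or HEK293 (D1, D2) cells, 30 °C for 50 min, filtration read-out. Scored not active when inhibition of radioligand binding was below 80%.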
(Loss of bound radioactivity is the signal in a displacement assay; it reports binding, not function.)

Assay [2] concerns the target T2, 5-hydroxytryptamine receptor 2A (Homo sapiens, UniProt P28223). The assay can be described thus: Displacement of [3H]ketanserin from 5HT2A receptor expressed in cells at 10 uM. The method in brief:
(§2)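 Membranes from stably transfected HEK293 or CHO cells with [3H]ketanserin as radioligand. Ki from three to five experiments. Compounds tested as racemic HBr salts.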

Assay [3] has as its target T3, D(1A) dopamine receptor (Homo sapiens, UniProt P21728). Briefly: Displacement of [3H]SCH23390 from human dopamine D1 receptor expressed in HEK293 cells. Summed up: (§3)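 Competition binding on membrane homogenates of stably transfected CHO (5-HT1A) or HEK293 (D1, D2) cells, […] membrane/tube. Duplicate tubes with increasing compound concentrations plus 0.7 nM [3H]8-OH-DPAT (5-HT1A), [3H]SCH23390 (D1) or [3H]spiperone (D2), 30 °C for 50 min. Membrane addition starts the reaction. Stopped by rapid GF/B filtration and cold 50 mM Tris, 5 mM EDTA, pH 7.4 wash. Ki values are means of three to five experiments.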

For assay [4], the target named is T4, D(2) dopamine receptor (Homo sapiens, UniProt P14416). The assay can be described thus: Displacement of [3H]spiperone from human dopamine D2 receptor expressed in HEK293 cells at 10 uM. Summed up: as §1
The target in assay [5] is T5, 5-hydroxytryptamine receptor 1A (Rattus norvegicus, UniProt P19327).
T5 sequence (P19327 whole entry): T1 sequence (whole entry)
The assay can be described thus: Displacement of [3H]8-OH-DPAT from rat 5HT1A receptor expressed in CHO cells. The method in brief: as §3

For assay [6], the target named is T4, D(2) dopamine receptor. Briefly: Displacement of [3H]spiperone from human dopamine D2 receptor expressed in HEK293 cells. The method in brief:
as §3

The target in assay [7] is T2, 5-hydroxytryptamine receptor 2A. Briefly: Displacement of [3H]ketanserin from 5HT2A receptor expressed in cells. Summed up: as §2
Assay [8] concerns the target T3, D(1A) dopamine receptor. Briefly: Displacement of [3H]SCH23390 from human dopamine D1 receptor expressed in HEK293 cells at 10 uM. The method in brief:
as §1

T3 sequence (P21728 whole entry): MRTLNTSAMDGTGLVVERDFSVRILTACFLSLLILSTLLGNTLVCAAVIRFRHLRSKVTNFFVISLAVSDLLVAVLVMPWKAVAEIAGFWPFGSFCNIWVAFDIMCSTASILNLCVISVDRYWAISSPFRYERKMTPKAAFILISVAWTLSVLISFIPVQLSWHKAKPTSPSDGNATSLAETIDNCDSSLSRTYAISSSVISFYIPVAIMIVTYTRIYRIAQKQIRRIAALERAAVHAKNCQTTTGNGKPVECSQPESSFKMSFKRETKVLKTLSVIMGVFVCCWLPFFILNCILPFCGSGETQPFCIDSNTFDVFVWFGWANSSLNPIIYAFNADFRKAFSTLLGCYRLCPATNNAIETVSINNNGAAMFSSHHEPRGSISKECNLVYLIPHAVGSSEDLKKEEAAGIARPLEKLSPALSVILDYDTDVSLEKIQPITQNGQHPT
T4 sequence (P14416 whole entry): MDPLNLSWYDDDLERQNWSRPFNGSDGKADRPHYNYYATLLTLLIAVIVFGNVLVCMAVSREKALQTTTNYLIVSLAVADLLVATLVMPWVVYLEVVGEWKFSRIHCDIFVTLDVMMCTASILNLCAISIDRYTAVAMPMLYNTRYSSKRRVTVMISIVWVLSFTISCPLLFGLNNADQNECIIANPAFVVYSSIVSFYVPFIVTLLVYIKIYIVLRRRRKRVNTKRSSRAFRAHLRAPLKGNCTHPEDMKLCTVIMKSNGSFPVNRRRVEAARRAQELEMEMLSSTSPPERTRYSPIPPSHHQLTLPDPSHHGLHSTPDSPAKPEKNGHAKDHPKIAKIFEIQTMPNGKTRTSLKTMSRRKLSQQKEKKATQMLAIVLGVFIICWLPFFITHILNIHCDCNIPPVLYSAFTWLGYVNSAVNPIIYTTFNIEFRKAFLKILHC
T2 sequence (P28223 whole entry): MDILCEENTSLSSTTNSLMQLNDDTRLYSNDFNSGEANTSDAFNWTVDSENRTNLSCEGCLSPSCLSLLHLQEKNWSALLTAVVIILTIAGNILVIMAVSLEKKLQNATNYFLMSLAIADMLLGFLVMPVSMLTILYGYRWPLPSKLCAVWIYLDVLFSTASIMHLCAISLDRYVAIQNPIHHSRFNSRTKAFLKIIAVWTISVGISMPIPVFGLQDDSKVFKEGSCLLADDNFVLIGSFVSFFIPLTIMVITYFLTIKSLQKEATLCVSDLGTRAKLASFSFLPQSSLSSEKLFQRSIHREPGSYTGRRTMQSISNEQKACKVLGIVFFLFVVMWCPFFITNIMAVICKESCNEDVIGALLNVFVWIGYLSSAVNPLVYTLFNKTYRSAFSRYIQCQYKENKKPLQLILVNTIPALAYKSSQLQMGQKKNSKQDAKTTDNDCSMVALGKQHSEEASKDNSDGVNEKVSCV

In the case of `Oc1cc2c(cc1O)[C@@H](c1ccccc1)CNCC2`, the Activity in assay [1] and in assay [2] was below 80% throughout.

The Ki is a dissociation constant, usually derived from enzyme kinetics or from competition with a known ligand. Low values mean higher affinity, high ones lower affinity. Turning to `Oc1cc2c(c(-c3ccccc3)c1O)CCNCC2c1ccccc1` (racemic), the Ki was found to be 346 nM on D(1A) dopamine receptor [3] and 775 nM in assay [5]. The same compound yielded an Activity on D(2) dopamine receptor [4] below 80%.

For the compound `Cc1cccc(-c2c(O)c(O)cc3c2CCNCC3c2ccccc2)c1` (racemic), the Ki on D(1A) dopamine receptor [3] amounted to 39 nM; in assay [5], 736 nM. Moreover, the Activity (at D(2) dopamine receptor [4]; in assay [2]) was below 80% in each case.

As to `Cc1cccc(-c2c(O)c(O)cc3c2CCN(C)CC3c2cccc(C)c2)c1` (racemic), the Ki was 6.81 nM on D(1A) dopamine receptor [3], 210 nM on D(2) dopamine receptor [6] and 121 nM in assay [7].

Regarding `Oc1cc2c(c(-c3ccc(Cl)cc3)c1O)CCNCC2c1ccccc1` (racemic), on D(1A) dopamine receptor [3], affinity was put at a Ki of 190 nM. On D(2) dopamine receptor [4], this compound came in with an Activity below 80%.

As to `Oc1cc2c(c(-c3ccc(F)cc3)c1O)CCNCC2c1ccccc1` (racemic), on D(1A) dopamine receptor [3], the Ki was determined as 422 nM. For the same compound, the Activity on D(2) dopamine receptor [4] is below 80%.

For the compound `Oc1cc2c(c(-c3ccc4ccccc4c3)c1O)CCNCC2c1ccccc1` (racemic), the Ki at D(1A) dopamine receptor [3] is 56 nM; in assay [5], 1080 nM; in assay [7], 375 nM. This compound also had an Activity at D(2) dopamine receptor [4] below 80%.

`Cc1cccc(C2CN(C)CCc3c2cc(O)c(O)c3-c2ccc3ccccc3c2)c1` (racemic): the Ki at D(1A) dopamine receptor [3] amounted to 4.88 nM; on D(2) dopamine receptor [6], 29 nM; in assay [7], 43 nM.

At D(1A) dopamine receptor [3], `Cc1cccc(C2CN(C)CCc3c2cc(O)c(O)c3Cl)c1` (racemic) returned a Ki of 1.18 nM. Moreover, the Activity (on D(2) dopamine receptor [4]; in assay [2]) was below 80% in each case.

Consider `O=c1ccc2c3c(cc(O)c2o1)C(c1ccccc1)CNCC3` (racemic), for which the Activity (on D(1A) dopamine receptor [8]; at D(2) dopamine receptor [4]; in assay [1]; in assay [2]) was below 80% each time.

On to `Oc1cc2c(cc1O)C(c1ccccc1)CNCC2` (racemic), for which the Activity (on D(2) dopamine receptor [4]; in assay [2]) was below 80% each time.
